# According to ChEMBL document CHEMBL1127367, “Antiproliferative properties of polyamine analogues: a structure-activity study” (J Med Chem, 1994):
# What was measured:
# [1] = target: T1, Ornithine decarboxylase (Mus musculus) (UniProt P00860); assay: Inhibition of ornithine decarboxylase (ODC) activity; type: functional; design: concentration or dose not given beside the values
# T1 sequence (whole entry): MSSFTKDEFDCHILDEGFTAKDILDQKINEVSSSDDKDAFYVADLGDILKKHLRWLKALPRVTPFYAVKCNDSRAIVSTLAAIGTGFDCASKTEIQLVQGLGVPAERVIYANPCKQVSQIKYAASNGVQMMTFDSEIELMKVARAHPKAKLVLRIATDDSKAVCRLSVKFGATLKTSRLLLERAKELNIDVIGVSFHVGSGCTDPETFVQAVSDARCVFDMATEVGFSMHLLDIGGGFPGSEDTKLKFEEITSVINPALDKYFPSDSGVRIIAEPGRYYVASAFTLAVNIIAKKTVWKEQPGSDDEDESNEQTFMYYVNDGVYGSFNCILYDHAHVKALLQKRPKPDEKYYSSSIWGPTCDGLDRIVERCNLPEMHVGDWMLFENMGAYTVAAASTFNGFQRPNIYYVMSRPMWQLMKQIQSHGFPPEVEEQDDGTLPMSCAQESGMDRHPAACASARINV
# [2] = target: Spermidine/spermine N(1)-acetyltransferase (SAT) (Mus musculus) (UniProt Q6P8J2+P48026); assay: […] spermidine/spermine N1-Acetyltransferase (SSAT) activity; type: functional; design: concentration or dose not given beside the values
# Sequence of Spermidine/spermine N(1)-acetyltransferase (SAT) (Mus musculus) (P48026 whole entry, looked up): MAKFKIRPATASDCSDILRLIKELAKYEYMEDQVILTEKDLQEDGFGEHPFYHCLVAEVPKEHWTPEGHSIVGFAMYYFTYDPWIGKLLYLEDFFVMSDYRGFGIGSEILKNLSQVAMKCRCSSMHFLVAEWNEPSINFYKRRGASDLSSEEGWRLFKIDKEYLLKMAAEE
# Sequence of Spermidine/spermine N(1)-acetyltransferase (SAT) (Mus musculus) (Q6P8J2 whole entry, looked up): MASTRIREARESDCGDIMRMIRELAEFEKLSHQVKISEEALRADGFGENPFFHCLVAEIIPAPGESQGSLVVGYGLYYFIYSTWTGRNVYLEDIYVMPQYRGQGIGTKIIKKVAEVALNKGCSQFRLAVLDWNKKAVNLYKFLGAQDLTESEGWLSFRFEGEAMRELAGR
# [3] = target: T2, S-adenosylmethionine decarboxylase proenzyme 1 (Mus musculus) (UniProt P0DMN7); assay: Inhibition of S-Adenosyl-methionine decarboxylase (AdoMetDC) activity; type: functional; design: concentration or dose not given beside the values
# T2 sequence (whole entry): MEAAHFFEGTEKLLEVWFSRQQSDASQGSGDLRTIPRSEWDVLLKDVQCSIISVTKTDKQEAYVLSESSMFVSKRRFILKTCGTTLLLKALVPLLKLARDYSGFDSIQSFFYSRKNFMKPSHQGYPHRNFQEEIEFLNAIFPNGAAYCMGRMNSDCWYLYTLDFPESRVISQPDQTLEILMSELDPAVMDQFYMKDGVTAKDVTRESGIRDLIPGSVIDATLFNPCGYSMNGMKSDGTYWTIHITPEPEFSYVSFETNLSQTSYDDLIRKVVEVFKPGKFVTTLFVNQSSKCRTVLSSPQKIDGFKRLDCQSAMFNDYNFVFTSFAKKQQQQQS
# L1210 [4] = assay: Compound was evaluated for its impact on spermine levels after 48 hr at concentration 0.3 uM; type: functional, Mus musculus
# In short: (§1)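 L1210 suspension cultures were grown in RPMI-1640 with 10% NuSerum, 2% HEPES-MOPS and 1 mM aminoguanidine (37 °C, 5% CO2). Log-phase cells were treated for 48 h, then washed twice in cold RPMI-1640 and pelleted. Pellets were extracted with 0.6 N perchloric acid, and supernatants were held at −20 °C until HPLC. Polyamine levels are given as % of untreated controls.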
# L1210 [5] = assay: In vitro inhibition of L1210 growth after 96 hours.; type: functional, cell-based; details: Mus musculus, L1210, 96 h
# In short: (§2)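 Log-phase L1210 cultures (0.5–1.0 × 10^5 cells/mL) treated with analogue diluted in sterile water and filter-sterilized. After 48 h, cells were reseeded and grown a further 48 h for the 96 h point. Cells counted by Coulter counter. % growth = (treated − inoculum)/(untreated − inoculum) × 100.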
# L1210 [6] = assay: Compound level in L1210 cells after 48 hours of incubation at initial concentration of 1.5 uM is expressed as nmol/10e6 cells; type: functional, Mus musculus
# In short: (§3)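 Murine L1210 leukemia cells were kept in logarithmic growth as a suspension in RPMI-1640 with 10% NuSerum, 2% HEPES-MOPS buffer and 1 mM aminoguanidine, at 37 °C under 5% CO2. Log-phase cells were exposed to the analogue for 48 h. Intracellular analogue content is reported per 10^6 cells.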
# L1210 [7] = assay: Compound level in L1210 cells after 48 hours of incubation at initial concentration of 0.3 uM is expressed as nmol/10e6 cells; type: functional, Mus musculus; in short: as §3
# L1210 [8] = assay: Inhibition of radiolabeled spermidine uptake into L1210 cells in vitro.; type: functional, cell-based, Mus musculus
# L1210 [9] = assay: Compound was evaluated for its impact on spermidine levels after 48 hr at concentration 0.3 uM; type: functional, Mus musculus; in short: as §1
# L1210 [10] = assay: Compound was evaluated for its impact on putrescine (Put) levels after 48 hr at concentration 1.5 uM; type: functional, Mus musculus; in short: as §1
# L1210 [11] = assay: Compound was evaluated for its impact on spermidine levels after 48 hr at concentration 1.5 uM; type: functional, Mus musculus; in short: as §1
# L1210 [12] = assay: Compound was evaluated for its impact on spermine levels after 48 hr at concentration 1.5 uM; type: functional, Mus musculus
# In short: (§4)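 Murine L1210 leukemia cells in log-phase suspension (RPMI-1640, 10% NuSerum, 2% HEPES-MOPS, 1 mM aminoguanidine, 37 °C, 5% CO2) exposed to analogue for 48 h. Cells washed twice in cold RPMI-1640, extracted with 0.6 N perchloric acid, and polyamines quantified by HPLC. Spermine is reported as % of untreated control.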
# L1210 [13] = assay: In vitro inhibition of L1210 growth after 48 hours.; type: functional, cell-based; details: Mus musculus, L1210, 48 h; in short: as §2
# L1210 [14] = assay: Compound was evaluated for its impact on putrescine (Put) levels after 48 hr at concentration 0.3 uM; type: functional, Mus musculus; in short: as §1
# L1210 [15] = assay: Compound was evaluated for its impact on putrescine (Put) levels after 48 hr at concentration 100 uM; type: functional, Mus musculus
# L1210 [16] = assay: Compound was evaluated for its impact on spermine […] levels after 48 hr at concentration 10 uM; type: functional, Mus musculus; in short: as §1
# [17] = target: T1, Ornithine decarboxylase (Mus musculus); assay: Effect of compound on ornithine decarboxylase (ODC) activity expressed as percent of untreated control for ODC (1 uM at 4 h(or 48h))
# In short: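 L1210 cells exposed to 1 μM analogue for 4 h, or for 48 h in some cases. ODC activity measured as 14CO2 released from [14C]carboxyl-labeled L-ornithine and expressed as % of untreated control.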
# L1210 [18] = assay: Compound was evaluated for its impact on putrescine (Put) levels after 48 hr at concentration 10 uM; type: functional, Mus musculus; in short: as §1
# L1210 [19] = assay: Compound was evaluated for its impact on spermidine levels after 48 hr at concentration 10 uM; type: functional, Mus musculus; in short: as §1
# L1210 [20] = assay: Compound was evaluated for its impact on spermidine levels after 48 hr at concentration 100 uM; type: functional, Mus musculus
# L1210 [21] = assay: Compound level in L1210 cells after 48 hours of incubation at initial concentration of 100 uM is expressed as nmol/10e6 cells; type: functional, Mus musculus; design: unit: nmol/10^6 cells
# L1210 [22] = assay: Compound level in L1210 cells after 48 hours of incubation at initial concentration of 500 uM is expressed as nmol/10e6 cells; type: functional, Mus musculus; design: unit: nmol/10^6 cells
# L1210 [23] = assay: Compound was evaluated for its impact on spermine levels after 48 hr at concentration 100 uM; type: functional, Mus musculus
# L1210 [24] = assay: Compound was evaluated for its impact on spermine […] levels after 48 hr at concentration 100 uM; type: functional, Mus musculus; in short: as §1
# L1210 [25] = assay: Compound was evaluated for its impact on spermine […] levels after 48 hr at concentration 20 uM; type: functional, Mus musculus; in short: as §1
# L1210 [26] = assay: Compound was evaluated for its impact on putrescine (Put) levels after 48 hr at concentration 20 uM; type: functional, Mus musculus; in short: as §1
# L1210 [27] = assay: Compound was evaluated for its impact on spermidine levels after 48 hr at concentration 20 uM; type: functional, Mus musculus; in short: as §1
# L1210 [28] = assay: Compound was evaluated for its impact on putrescine (Put) levels after 48 hr at concentration 14 uM; type: functional, Mus musculus; in short: as §1
# L1210 [29] = assay: Compound was evaluated for its impact on putrescine (Put) levels after 48 hr at concentration 70 uM; type: functional, Mus musculus; in short: as §1
# L1210 [30] = assay: Compound was evaluated for its impact on spermidine levels after 48 hr at concentration 70 uM; type: functional, Mus musculus; in short: as §1
# L1210 [31] = assay: Compound was evaluated for its impact on spermine levels after 48 hr at concentration 70 uM; type: functional, Mus musculus; in short: as §4
# L1210 [32] = assay: Compound was evaluated for its impact on spermine levels after 48 hr at concentration 14 uM; type: functional, Mus musculus; in short: as §4
# L1210 [33] = assay: Compound level in L1210 cells after 48 hours of incubation at initial concentration of 70 uM is expressed as nmol/10e6 cells; type: functional, Mus musculus; in short: as §3
# L1210 [34] = assay: Compound was evaluated for its impact on spermidine levels after 48 hr at concentration 14 uM; type: functional, Mus musculus; in short: as §1
# L1210 [35] = assay: Compound level in L1210 cells after 48 hours of incubation at initial concentration of 14 uM is expressed as nmol/10e6 cells; type: functional, Mus musculus; in short: as §3
# L1210 [36] = assay: Compound was evaluated for its impact on spermine levels after 48 hr at concentration 10 uM; type: functional, Mus musculus; in short: as §4
# L1210 [37] = assay: Compound level in L1210 cells after 48 hours of incubation at initial concentration of 10 uM is expressed as nmol/10e6 cells; type: functional, Mus musculus; in short: as §3
# L1210 [38] = assay: Compound was evaluated for its impact on spermine levels after 48 hr at concentration 0.4 uM; type: functional, Mus musculus; in short: as §4
# L1210 [39] = assay: Compound was evaluated for its impact on spermine levels after 48 hr at concentration 2 uM; type: functional, Mus musculus; in short: as §4
# L1210 [40] = assay: Compound was evaluated for its impact on spermidine levels after 48 hr at concentration 2 uM; type: functional, Mus musculus; in short: as §1
# L1210 [41] = assay: Compound was evaluated for its impact on putrescine (Put) levels after 48 hr at concentration 0.4 uM; type: functional, Mus musculus; in short: as §1
# L1210 [42] = assay: Compound was evaluated for its impact on putrescine (Put) levels after 48 hr at concentration 2 uM; type: functional, Mus musculus; in short: as §1
# L1210 [43] = assay: Compound was evaluated for its impact on spermidine levels after 48 hr at concentration 0.4 uM; type: functional, Mus musculus; in short: as §1
SMILES,Activity [1],Activity [2],Activity [3],IC50 (L1210 [5]),Ki (L1210 [8]),IC50 (L1210 [13]),Polyamine (L1210 [15]),Polyamine (L1210 [18]),Polyamine (L1210 [19]),Polyamine (L1210 [20]),Polyamine (L1210 [36]),also measured
CCNCCCCNCCCCNCCCNCC,5%,370%,37%,80 nM,8000 nM,300 nM,–,–,–,–,–,Polyamine (L1210 [4]): 65%; Activity (L1210 [6]): 0.64; Activity (L1210 [7]): 0.27; Polyamine (L1210 [9]): 47%; Polyamine (L1210 [10]): 0%; Polyamine (L1210 [11]): 0%; Polyamine (L1210 [12]): 18%; Polyamine (L1210 [14]): 40%
CCNCCCNCCCNCCCNCC [BIS(ETHYL)NORSPERMINE],–,1500%,42%,2000 nM,17000 nM,> 100000 nM,0%,30%,14%,6%,–,Polyamine (L1210 [16]): 31%; Activity [17]: 10%; Activity (L1210 [21]): 2.44; Activity (L1210 [22]): 1.59; Polyamine (L1210 [23]): 30%
CC(C)NCCCCNCCCCNCCCCNC(C)C,90%,130%,78%,60 nM,8100 nM,20000 nM,0%,–,–,7%,–,Polyamine (L1210 [24]): 67%; Polyamine (L1210 [25]): 83%; Polyamine (L1210 [26]): 0%; Polyamine (L1210 [27]): 17%
CCNCCCCNCCCCNCCCCN,3%,110%,41%,170 nM,1100 nM,14000 nM,–,–,–,–,–,Polyamine (L1210 [28]): 0%; Polyamine (L1210 [29]): 0%; Polyamine (L1210 [30]): 0%; Polyamine (L1210 [31]): 26%; Polyamine (L1210 [32]): 26%; Activity (L1210 [33]): 3.22; Polyamine (L1210 [34]): 0%; Activity (L1210 [35]): 2.99
CCNCCCCNCCCCNCCCCNCC [DIETHYLHOMOSPERMINE],7%,140%,41%,70 nM,1400 nM,200 nM,–,0%,0%,–,61%,Activity (L1210 [37]): 2.94
CCNCCCCNCCCCNCCCCNC(C)(C)C,79%,–,81%,30 nM,3000 nM,400 nM,–,0%,10%,–,77%,Polyamine (L1210 [38]): 75%; Polyamine (L1210 [39]): 63%; Polyamine (L1210 [40]): 68%; Polyamine (L1210 [41]): 133%; Polyamine (L1210 [42]): 78%; Polyamine (L1210 [43]): 96%
